ChEMBL document CHEMBL3632461 (J Med Chem, 2015)
The source made the active and inactive calls. The rule behind the calls is not given here.

Tests used:
[1] = molecular target: T1, Thyroid peroxidase (Homo sapiens) (UniProt P07202); assay: Inhibition of TPO (unknown origin) using Amplex Red as substrate assessed as formation of resorufin by measuring ratio of Kinact to Ki measured every 20 secs by spectrophotometric analysis
T1 sequence (whole entry): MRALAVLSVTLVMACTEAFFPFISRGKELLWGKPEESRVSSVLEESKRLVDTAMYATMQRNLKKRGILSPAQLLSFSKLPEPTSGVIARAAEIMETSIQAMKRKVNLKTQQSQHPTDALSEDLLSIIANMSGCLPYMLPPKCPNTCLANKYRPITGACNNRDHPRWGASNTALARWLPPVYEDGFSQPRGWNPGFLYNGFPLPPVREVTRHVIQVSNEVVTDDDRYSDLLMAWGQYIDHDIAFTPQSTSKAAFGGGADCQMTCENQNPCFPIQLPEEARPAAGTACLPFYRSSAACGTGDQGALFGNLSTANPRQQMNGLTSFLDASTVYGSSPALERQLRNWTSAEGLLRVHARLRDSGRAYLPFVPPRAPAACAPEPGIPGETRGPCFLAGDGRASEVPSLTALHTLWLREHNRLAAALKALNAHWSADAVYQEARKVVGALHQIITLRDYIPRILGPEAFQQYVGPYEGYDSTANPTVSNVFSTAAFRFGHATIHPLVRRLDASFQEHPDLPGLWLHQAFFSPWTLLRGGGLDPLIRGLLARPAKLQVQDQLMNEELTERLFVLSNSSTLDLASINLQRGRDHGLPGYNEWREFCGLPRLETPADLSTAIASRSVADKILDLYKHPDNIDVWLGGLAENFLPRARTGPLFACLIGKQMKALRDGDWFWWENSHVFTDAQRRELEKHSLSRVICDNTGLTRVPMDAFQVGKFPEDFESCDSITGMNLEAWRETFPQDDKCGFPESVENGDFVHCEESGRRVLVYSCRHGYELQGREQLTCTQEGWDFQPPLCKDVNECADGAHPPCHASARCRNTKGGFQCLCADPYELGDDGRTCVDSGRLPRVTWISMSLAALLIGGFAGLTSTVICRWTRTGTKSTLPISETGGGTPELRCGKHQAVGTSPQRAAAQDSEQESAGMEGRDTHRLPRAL
How it was run: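 Amplex Red oxidation to resorufin in 50 mM sodium phosphate pH 7.4, 150 mM NaCl, 1 mM DTPA, 2 μM H2O2, 30 μM Amplex Red, 2% DMSO. Reaction started by adding TPO. Background rate measured with bovine catalase added and subtracted. Fluorescence (ex 530/em 580) read every 20 s at room temperature. kinact/KI taken from initial rates over the first 300 s. Geometric mean of at least two experiments.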

[2] = Lipophilicity, log D of the compound at pH 7.4 by shake-flask method; assay type: physicochemical; conditions: buffer
[3] = molecular target: T2, Myeloperoxidase (Homo sapiens) (UniProt P05164); assay: Inhibition of peroxidase activity of MPO isolated from human polynuclear leukocytes using Amplex Red as substrate assessed as formation of resorufin by measuring ratio of Kinact to Ki measured every 20 secs by spectrophotometric analysis
T2 sequence (whole entry): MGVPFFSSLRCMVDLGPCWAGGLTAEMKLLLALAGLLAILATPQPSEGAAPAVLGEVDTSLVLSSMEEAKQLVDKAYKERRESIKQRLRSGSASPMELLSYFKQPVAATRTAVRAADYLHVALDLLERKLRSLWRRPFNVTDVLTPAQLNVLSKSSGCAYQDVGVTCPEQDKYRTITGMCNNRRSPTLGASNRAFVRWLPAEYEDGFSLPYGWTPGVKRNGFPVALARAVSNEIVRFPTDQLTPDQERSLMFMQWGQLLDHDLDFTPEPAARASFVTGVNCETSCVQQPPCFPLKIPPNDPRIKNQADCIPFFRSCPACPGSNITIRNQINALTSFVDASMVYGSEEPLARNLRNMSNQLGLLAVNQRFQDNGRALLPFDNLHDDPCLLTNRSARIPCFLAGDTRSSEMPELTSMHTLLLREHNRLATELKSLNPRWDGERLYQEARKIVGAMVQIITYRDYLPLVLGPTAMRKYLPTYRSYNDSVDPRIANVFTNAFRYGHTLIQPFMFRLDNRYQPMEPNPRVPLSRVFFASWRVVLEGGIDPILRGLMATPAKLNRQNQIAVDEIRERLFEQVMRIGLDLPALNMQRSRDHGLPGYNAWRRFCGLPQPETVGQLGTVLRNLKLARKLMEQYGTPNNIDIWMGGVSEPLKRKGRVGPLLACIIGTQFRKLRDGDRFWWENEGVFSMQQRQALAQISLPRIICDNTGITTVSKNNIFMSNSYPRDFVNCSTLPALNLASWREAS
How it was run: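 Enzyme purified from human polynuclear leukocytes. Buffer: 50 mM sodium phosphate pH 7.4, 150 mM NaCl, 1 mM DTPA, 2 μM H2O2, 30 μM Amplex Red, inhibitor or DMSO. Resorufin fluorescence (ex 530/em 580) read every 20 s at room temperature. Progress curves fitted for kobs at each concentration. kinact/KI derived from the kobs versus [I] fit or slope. Geometric mean of at least two experiments.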

Myeloperoxidase [4] = molecular target: T3, Myeloperoxidase (Homo sapiens, UniProt P05164); assay: Irreversible inhibition of MPO in LPS-stimulated human whole blood after 4 hrs by Amplex Red/H2O2-based fluorescence plate reader analysis
T3 sequence (P05164 whole entry): T2 sequence (whole entry)
How it was run: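 Heparinized whole blood from healthy human volunteers, stimulated with bacterial LPS and incubated with compound for 4 h. MPO captured on anti-MPO antibody plates and washed; residual activity measured with Amplex Red and H₂O₂. IC₅₀ reported as geometric mean [90% CI].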

[5] = Retention time of the compound in sodium phosphate buffer at 10 uM after 60 mins by LC-MS/MS analysis in presence of H2O2; assay type: physicochemical; conditions: 1 h
[6] = Retention time of the compound by LC-MS/MS analysis in presence of human MPO/H2O2/Cl-/excess GSH; assay type: physicochemical
[7] = molecular target: T2, Myeloperoxidase (Homo sapiens); conditions: 0.47 to 30 uM
[8] = molecular target: T2, Myeloperoxidase (Homo sapiens); conditions: 24 uM
Myeloperoxidase [9] = molecular target: T3, Myeloperoxidase; assay: Inhibition of peroxidase activity of MPO isolated from human polynuclear leukocytes using Amplex Red as substrate assessed as formation of resorufin after 300 secs by spectrophotometric analysis
[10] = molecular target: T2, Myeloperoxidase (Homo sapiens); conditions: 24 uM; remark: listed apart in the source
[11] = Drug level in sodium phosphate buffer treated with 10 uM PTU after 60 mins by LC-MS/MS analysis in presence of human MPO/H2O2/Cl-; assay type: physicochemical; conditions: 1 h
Liver microsome = assay: Intrinsic apparent clearance in human liver microsomes; assay type: ADME
How it was run: (§1)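 Stability incubations in NADPH-supplemented human liver microsomes or cryopreserved human hepatocytes. Total apparent intrinsic clearance scaled from the in vitro half-life; microsomes reported per mg protein, hepatocytes per 10⁶ cells.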

[12] = Apparent permeability across RRCK cells; assay type: ADME, cell-based, Canis lupus familiaris, MDCKII-LE; conditions: dog, MDCK
How it was run: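 Passive permeability measured in Ralph−Russ canine kidney (RRCK) cells, a low-transporter line isolated from Madin−Darby canine kidney cells; reported as P_app (10⁻⁶ cm/s).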

[13] = molecular target: T2, Myeloperoxidase (Homo sapiens); assay: (§2) Inhibition of peroxidase activity of MPO isolated from human polynuclear leukocytes using Amplex Red as substrate assessed as formation of resorufin measured every 20 secs by spectrophotometric analysis
Myeloperoxidase [14] = molecular target: T3, Myeloperoxidase; assay: as §2
[15] = Elimination half life in Wistar rat at 1 mg/kg, iv and 3 or 5 mg/kg, po; assay type: ADME, organism-based; conditions: in vivo, read-out: beta t1/2 (converted)
How it was run: (§3)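 Male CD-1 mice (25−35 g), cannulated Wistar-Han rats (250 g), beagle dogs (12 kg) and cynomolgus monkeys (7 kg), fasted overnight and fed 1.0 or 2.0 h after dosing. iv 1 mg/kg in saline or 12% sulfobutyl ether β-cyclodextrin; po 3 or 5 mg/kg in 0.5% methylcellulose. Parameters calculated from plasma concentration−time data; mean ± SD for n = 3, individual values for n = 2.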

[16] = Tmax in Wistar rat at 3 or 5 mg/kg, po; assay type: ADME, organism-based; conditions: in vivo
How it was run: (§4)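 Male animals (CD-1 mice 25−35 g, cannulated Wistar-Han rats 250 g, beagle dogs 12 kg, cynomolgus monkeys 7 kg), fasted overnight and fed 1.0 or 2.0 h after dosing, water ad libitum. Oral dose 3 or 5 mg/kg in 0.5% methylcellulose. Parameters calculated from plasma concentration−time data; mean ± SD for n = 3, individual values for n = 2.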

[17] = Tmax in Beagle dog at 3 or 5 mg/kg, po; assay type: ADME, organism-based, Canis lupus familiaris; conditions: in vivo; how it was run: as §4
[18] = Fraction unbound in human plasma by equilibrium dialysis method; assay type: ADME, cell-free
How it was run: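 Fraction unbound in human plasma measured by equilibrium dialysis; mean of three individual determinations.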

Hepatocyte = assay: Intrinsic apparent clearance in human hepatocytes assessed per 10^6 cells; assay type: ADME, cell-based; how it was run: as §1
[19] = Plasma clearance in Wistar rat at 1 mg/kg, iv and 3 or 5 mg/kg, po; assay type: ADME, organism-based; how it was run: as §3
[20] = Plasma clearance in Beagle dog at 1 mg/kg, iv and 3 or 5 mg/kg, po; assay type: ADME, organism-based, Canis lupus familiaris; how it was run: as §3
[21] = Oral bioavailability in Wistar rat at 3 or 5 mg/kg; assay type: ADME, organism-based; conditions: in vivo
How it was run: (§5)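 Male CD-1 mice, Wistar-Han rats, beagle dogs and cynomolgus monkeys, fasted overnight and fed after dosing. Given po at 3 or 5 mg/kg in 0.5% methylcellulose, with an iv reference dose of 1 mg/kg. Bioavailability derived from plasma concentration−time data; mean ± SD (n = 3) or individual values (n = 2).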

[22] = Volume of distribution at steady state in Beagle dog at 1 mg/kg, iv and 3 or 5 mg/kg, po; assay type: ADME, organism-based, Canis lupus familiaris; conditions: in vivo, read-out: Vdss
How it was run: (§6)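 Male mice, rats, dogs and cynomolgus monkeys, fasted overnight, fed after dosing. Intravenous dose 1 mg/kg in saline or 12% sulfobutyl ether β-cyclodextrin; oral arm 3 or 5 mg/kg in 0.5% methylcellulose. Steady-state volume derived from plasma concentration−time data; mean ± SD for n = 3, individual values for n = 2.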

[23] = Elimination half life in Beagle dog at 1 mg/kg, iv and 3 or 5 mg/kg, po; assay type: ADME, organism-based, Canis lupus familiaris; conditions: in vivo, read-out: beta t1/2 (converted); how it was run: as §3
[24] = Volume of distribution at steady state in Wistar rat at 1 mg/kg, iv and 3 or 5 mg/kg, po; assay type: ADME, organism-based; conditions: in vivo, read-out: Vdss; how it was run: as §6
[25] = Oral bioavailability in Beagle dog at 3 or 5 mg/kg; assay type: ADME, organism-based, Canis lupus familiaris; conditions: in vivo; how it was run: as §5

COc1ccccc1-c1cc(=O)[nH]c(=S)[nH]1
log(ratio) [1]: 2.86
logD [2]: 1.3
log(ratio) [3]: 3.36
IC50 (Myeloperoxidase [4]): 6.2 µM

COc1ccc(-c2cc(=O)nc3n2CCO3)c(OC)c1
Retention_time [5]: 14.99 min

COc1ccc(-c2cc(=O)nc(SC[C@H](NC(=O)CC[C@H](N)C(=O)O)C(=O)NCC(=O)O)n2CCOC(C)C)c(OC)c1
Retention_time [6]: 15.7 min

CCCc1cc(=O)[nH]c(=S)[nH]1 [PROPYLTHIOURACIL]
inhibition [7]: tde
inhibition [8]: Active
IC50 (Myeloperoxidase [4]): 5.7 µM
IC50 (Myeloperoxidase [9]): 2.81 µM
inhibition [10]: inactive

CCCc1cc(=O)nc(SSc2nc(=O)cc(CCC)[nH]2)[nH]1
Drug metabolism [11]: metabolite_detected

CCCc1cc(=O)nc(S(=O)(=O)O)[nH]1
Drug metabolism [11]: metabolite_detected

COc1ccc(-c2cc(=O)[nH]c(=S)n2CCOC(C)C)c(OC)c1
log(ratio) [1]: < 0.5
logD [2]: 2.6
CLH(app) (Liver microsome): 11 µL/min/mg
log(ratio) [3]: 3.87
Papp [12]: 26 ×10⁻⁶ cm/s
IC50 (Myeloperoxidase [4]): 11 µM
pKinact [13]: 2.43
Ki (Myeloperoxidase [14]): 0.501 µM
Retention_time [6]: 25.4 min

CCCc1cc(=O)nc(S(=O)O)[nH]1
Drug metabolism [11]: metabolite_detected

COc1ccc(-c2cc(=O)[nH]c(=S)n2CC(=O)NCCN)c(OC)c1
half-life [15]: 48.6 min
Tmax [16]: 45 min
Tmax [17]: 60 min
log(ratio) [1]: < 0.5
logD [2]: -1.4
fraction unbound [18]: 0.9
CLH(app) (Liver microsome): < 8 µL/min/mg
log(ratio) [3]: 4.03
Papp [12]: 1.5 ×10⁻⁶ cm/s
CLH(app) (Hepatocyte): < 6 µL/min
clearance [19]: 38.6 mL/min/kg
clearance [20]: 4.1 mL/min/kg
bioavailability [21]: 3%
Vd [22]: 0.86 L/kg
half-life [23]: 155 min
Vd [24]: 0.59 L/kg
bioavailability [25]: 8%
